Measured values reported in ChEMBL document CHEMBL1148142, “New metabolites from sponge-derived fungi Curvularia lunata and Cladosporium herbarum” (J Nat Prod, 2002).
Calls of active or inactive are those of the source. No cut-off for these calls is given here.

How the values were obtained:
HL-60 = experiment: Cytotoxicity against human HL60 cells; type: functional, cell-based
Escherichia coli [1] = experiment: Antibacterial activity against Escherichia coli ATCC 25922 at 10 ug/disk by agar plate diffusion assay; type: functional; details: read-out: IZ
Summary of the method: (§1)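 Paper disks (5.5 mm) loaded with 5 or 10 μg of pure compound, laid on agar plates seeded with the test organism. Plates incubated 24 h at 37 °C, then inspected for inhibition zones.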

Escherichia coli [2] = experiment: Antibacterial activity against Escherichia coli HBI 101 at 10 ug/disk by agar plate diffusion assay; type: functional; details: read-out: IZ; summary of the method: as §1
Escherichia coli [3] = experiment: Antibacterial activity against Escherichia coli ATCC 25922 at 5 ug/disk by agar plate diffusion assay; type: functional; details: read-out: IZ; summary of the method: as §1
Staphylococcus aureus [4] = experiment: Antibacterial activity against Staphylococcus aureus ATCC 25923 at 5 ug/disk by agar plate diffusion assay; type: functional; details: read-out: IZ; summary of the method: as §1
Escherichia coli [5] = experiment: Antibacterial activity against Escherichia coli HBI 101 at 5 ug/disk by agar plate diffusion assay; type: functional; details: read-out: IZ; summary of the method: as §1
Bacillus subtilis [6] = experiment: Antibacterial activity against Bacillus subtilis 168 at 10 ug/disk by agar plate diffusion assay; type: functional; details: read-out: IZ; summary of the method: as §1
Candida albicans [7] = experiment: Antifungal activity against Candida albicans at 5 ug/disk by agar plate diffusion assay; type: functional, organism-based; summary of the method: as §1
Candida albicans [8] = experiment: Antifungal activity against Candida albicans at 10 ug/disk by agar plate diffusion assay; type: functional, organism-based; summary of the method: as §1
Bacillus subtilis [9] = experiment: Antibacterial activity against Bacillus subtilis 168 at 5 ug/disk by agar plate diffusion assay; type: functional; details: read-out: IZ; summary of the method: as §1
Staphylococcus aureus [10] = experiment: Antibacterial activity against Staphylococcus aureus ATCC 25923 at 10 ug/disk by agar plate diffusion assay; type: functional; details: read-out: IZ; summary of the method: as §1

Row | Structure (SMILES) | Activity (HL-60) | zone of inhibition at 10 µg/disc (Escherichia coli [1]) [mm] | zone of inhibition at 10 µg/disc (Escherichia coli [2]) [mm] | zone of inhibition at 5 µg/disc (Escherichia coli [3]) [mm] | zone of inhibition at 5 µg/disc (Staphylococcus aureus [4]) [mm] | zone of inhibition at 5 µg/disc (Escherichia coli [5]) [mm] | zone of inhibition at 10 µg/disc (Bacillus subtilis [6]) [mm] | Activity (Candida albicans [7]) | Activity (Candida albicans [8]) | zone of inhibition at 5 µg/disc (Bacillus subtilis [9]) [mm] | zone of inhibition at 10 µg/disc (Staphylococcus aureus [10]) [mm]
1 | O=C(O)CC1OC(=O)c2c(O)cc(O)cc21 (stereo unspecified) | Not toxic | – | – | – | – | – | – | – | – | – | –
2 | COc1cc(O)c2c(c1)C(=O)C13C(=C(O)C4[C@@H](O)C1C1[C@H](O)C3C(O)=C3C(=O)c5c(O)cc(OC)cc5C(=O)C341)C2=O (stereo partly specified) [CYTOSKYRIN A] | – | 11 | 9 | 9 | 8.5 | 8 | 12 | inactive | inactive | 8 | 10
3 | COc1cc(O)c2c(c1)C(=O)c1cc(O)cc(O)c1C2=O [LUNATIN] | – | 11 | 10.5 | 9 | 8.5 | 8 | 9 | inactive | inactive | 7.5 | 10
